Where “and” joins values, the source holds several entries; their conditions need not be identical. Equal entries are not always repeated. Where two headings read alike, the source gives them in different places.
Assays:
[1] = system: CHLA-122 neuroblastoma cell line; assay: DIMSCAN in vitro testing, 96 h; format: cell-based; settings: for IC50: Neuroblastoma cell, 96 h
Procedure, shortened: (§1)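 Neuroblastoma and Ewing sarcoma lines, STR-verified and maintained as in the originators' reports. Exposed for 96 h to test compound (DMSO stock diluted in medium) at 1 nM–10 μM. Viable cells quantified by fluorescein diacetate fluorescence with DIMSCAN digital image microscopy. Absolute IC50 = concentration giving 50% growth inhibition vs controls. Relative IC50 = concentration giving 50% of the maximum inhibitory effect.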

[2] = system: CHLA-25 Ewing sarcoma cell line; assay: DIMSCAN in vitro testing, 96 h; format: cell-based; settings: for IC50: 96 h
Procedure, shortened: as §1

[3] = system: SMS-MSN neuroblastoma cell line; assay: DIMSCAN in vitro testing, 96 h; format: cell-based; settings: for IC50: Neuroblastoma cell, 96 h
Procedure, shortened: as §1

[4] = patients, 50 mg BID for 7 days; cited from earlier work
[5] = system: NB-SD Neuroblastoma xenograft; format: in vivo, mice
Procedure, shortened: (§2)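 Female CB17 scid mice bearing subcutaneous tumors, 10 per group. Dosed by oral gavage twice daily, 5 days weekly for 6 weeks, at 20.8, 10.4, 5.2 or 2.6 mg/kg, in 10% 2-hydroxypropyl-β-cyclodextrin/1% sodium bicarbonate. Event = quadrupled tumor volume; EFS by Kaplan–Meier, exact log-rank test. Per-mouse scores PD/SD/PR (≥50% regression)/CR (<0.10 cm3)/MCR; group median reported. PR, CR and MCR count as objective responses.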

[6] = system: CHLA-258 Ewing sarcoma cell line; assay: DIMSCAN in vitro testing, 96 h; format: cell-based; settings: for IC50: 96 h
Procedure, shortened: as §1

[7] = system: ALL-8 ALL T-cell xenograft; assay: ALL xenograft; format: in vivo, mice
Procedure, shortened: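 Female NOD/scid mice inoculated intravenously with leukemia cells, 8 per group. Test compound suspended in 10% 2-hydroxypropyl-β-cyclodextrin/1% sodium bicarbonate in water. Given by oral gavage twice daily, 5 days weekly for 3 weeks, at 20.8, 10.4, 5.2 or 2.6 mg/kg. Blood %hCD45 of leukocytes tracked; event = hCD45 reaching 25%. EFS by Kaplan–Meier, exact log-rank vs controls. Median group response from individual scores.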

[8] = system: PPTP in vivo xenograft models; assay: Objective responses by AURKA copy number; parameters: species or system mice; settings: MTD
[9] = system: Ewing sarcoma cell lines; assay: DIMSCAN in vitro testing, 96 h, Ewing panel; format: cell-based
Procedure, shortened: as §1

[10] = system: SK-N-BE(1) neuroblastoma cell line; assay: DIMSCAN in vitro testing, 96 h; format: cell-based; settings: for IC50: Neuroblastoma cell, 96 h
[11] = system: NB-1382 Neuroblastoma xenograft; format: in vivo, mice; settings: 20.8 mg/kg
Procedure, shortened: as §2

Compound: COc1cc(Nc2ncc3c(n2)-c2ccc(Cl)cc2C(c2c(F)cccc2OC)=NC3)ccc1C(=O)O [MLN8237]
- Ymin ([1]; CHLA-122, minimum T/C): 0.6%
- IC50 ([1]; read-out: Absolute IC50): 19 nM
- IC50 ([1]; read-out: Relative IC50): 17 nM
- IC50 ([2]; read-out: Absolute IC50): 168 nM
- IC50 ([2]; read-out: Relative IC50): 58 nM
- Ymin ([2]; CHLA-25, minimum T/C): 30.1%
- IC50 ([3]; read-out: Absolute IC50): 22 nM
- IC50 ([3]; read-out: Relative IC50): 17 nM
- Ymin ([3]; SMS-MSN, minimum T/C): 16.1%
- average trough concentrations [4]: exceeded 1 μM
- EFS T/C ([5]; 2.6 mg/kg): 1.6
- EFS activity ([5]; 2.6 mg/kg): Low
- Estimate of median time to event ([5]; 2.6 mg/kg): 15.2 days
- Median group response ([5]; 2.6 mg/kg): PD1 (if the TGD value ≤1.5, that mouse was considered PD1)
- Response activity ([5]; 2.6 mg/kg): Low
- Tumor volume T/C ([5]; 2.6 mg/kg): 0.59
- Median RTV/hCD45 at end of study ([5]; 2.6 mg/kg): >4
- EFS T/C ([5]; 5.2 mg/kg): 2.2
- EFS activity ([5]; 5.2 mg/kg): Int
- Estimate of median time to event ([5]; 5.2 mg/kg): 20.9 days
- Median group response ([5]; 5.2 mg/kg): PD2 (if the TGD value >1.5, the mouse was considered PD2)
- Response activity ([5]; 5.2 mg/kg): Int
- Tumor volume T/C ([5]; 5.2 mg/kg): 0.60
- Median RTV/hCD45 at end of study ([5]; 5.2 mg/kg): >4
- EFS T/C ([5]; 10.4 mg/kg): 3.9
- EFS activity ([5]; 10.4 mg/kg): Int
- Estimate of median time to event ([5]; 10.4 mg/kg): 37.5 days
- Median group response ([5]; 10.4 mg/kg): PD2 (if the TGD value >1.5, the mouse was considered PD2)
- Response activity ([5]; 10.4 mg/kg): Int
- Tumor volume T/C ([5]; 10.4 mg/kg): 0.50
- Median RTV/hCD45 at end of study ([5]; 10.4 mg/kg): >4
- EFS T/C ([5]; 20.8 mg/kg): >4.4
- EFS activity ([5]; 20.8 mg/kg): High
- Response activity ([5]; 20.8 mg/kg): Int
- Tumor volume T/C ([5]; 20.8 mg/kg): 0.47
- Median RTV/hCD45 at end of study ([5]; 20.8 mg/kg): 0.9
- IC50 ([6]; read-out: Absolute IC50): 132 nM
- IC50 ([6]; read-out: Relative IC50): 82 nM
- Ymin ([6]; CHLA-258, minimum T/C): 18.8%
- EFS T/C ([7]; 2.6 mg/kg): 1.8
- EFS activity ([7]; 2.6 mg/kg): Low
- Estimate of median time to event ([7]; 2.6 mg/kg): 23.0 days
- Median group response ([7]; 2.6 mg/kg): PD2 (if the TGD value >1.5, the mouse was considered PD2)
- Response activity ([7]; 2.6 mg/kg): Int
- Median RTV/hCD45 at end of study ([7]; 2.6 mg/kg): >25%
- EFS T/C ([7]; 5.2 mg/kg): 2.5
- EFS activity ([7]; 5.2 mg/kg): Int
- Estimate of median time to event ([7]; 5.2 mg/kg): 31.6 days
- Response activity ([7]; 5.2 mg/kg): High
- Median RTV/hCD45 at end of study ([7]; 5.2 mg/kg): >25%
- EFS T/C ([7]; 10.4 mg/kg): >3.3
- EFS activity ([7]; 10.4 mg/kg): Int
- Response activity ([7]; 10.4 mg/kg): High
- Median RTV/hCD45 at end of study ([7]; 10.4 mg/kg): 6.2%
- EFS T/C ([7]; 20.8 mg/kg): >3.3
- EFS activity ([7]; 20.8 mg/kg): High
- Median group response ([7]; 20.8 mg/kg): MCR
- Response activity ([7]; 20.8 mg/kg): High
- Median RTV/hCD45 at end of study ([7]; 20.8 mg/kg): 0.2%
- objective responses in tumors with decreased AURKA copy number [8]: 5/8
- objective responses in tumors with increased AURKA gene copy number [8]: 2/14 and 2
- median Ymin, Ewing cell lines ([9]; median of Ewing panel): 11.4%
- IC50 ([9]; read-out: relative IC50 values, Ewing sarcoma cell lines): 58 nM
- IC50 ([10]; read-out: Absolute IC50): 28 nM
- IC50 ([10]; read-out: Relative IC50): 24 nM
- Ymin ([10]; SK-N-BE(1), minimum T/C): 4.0%
- EFS T/C [11]: >1.7
- Median group response [11]: PD2 (if the TGD value >1.5, the mouse was considered PD2)
- Response activity [11]: Int
- Tumor volume T/C [11]: 0.31
- Median RTV/hCD45 at end of study ([11]; RTV): 2.1
